{
  "source": "ChEMBL document CHEMBL4038333",
  "about": "“Nonacidic Farnesoid X Receptor Modulators” (J Med Chem, 2017)",
  "key": {"Bile acid receptor": {"target": "T1, Bile acid receptor (Homo sapiens, UniProt Q96RI1)", "T1 sequence (Q96RI1 whole entry)": "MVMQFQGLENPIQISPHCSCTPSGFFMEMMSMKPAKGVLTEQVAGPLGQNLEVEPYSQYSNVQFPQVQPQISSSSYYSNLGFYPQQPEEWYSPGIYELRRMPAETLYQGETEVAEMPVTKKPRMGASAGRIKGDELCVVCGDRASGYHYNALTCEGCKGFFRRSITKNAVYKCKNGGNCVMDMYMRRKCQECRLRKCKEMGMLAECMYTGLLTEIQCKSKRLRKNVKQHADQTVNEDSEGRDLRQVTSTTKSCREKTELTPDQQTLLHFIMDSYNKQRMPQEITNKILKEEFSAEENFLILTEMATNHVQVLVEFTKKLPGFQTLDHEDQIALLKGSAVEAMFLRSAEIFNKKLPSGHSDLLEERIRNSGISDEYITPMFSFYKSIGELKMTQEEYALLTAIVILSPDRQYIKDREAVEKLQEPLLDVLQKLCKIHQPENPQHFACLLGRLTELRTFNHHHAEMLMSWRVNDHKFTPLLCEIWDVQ", "assay": "Transactivation of human FXR expressed in human HeLa cells co-expressing BSEP after 24 hrs by dual-glo luciferase reporter gene assay", "format": "cell-based", "conditions": "read-out: EC50", "outline": "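Full-length reporter system with constitutive expression of hFXR and hRXR. A constitutive Renilla luciferase served for normalization and as a toxicity control. Maximum relative activation was expressed against a reference FXR agonist at 3 µM, set as 100%.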"}, "[1]": {"assay": "Aqueous solubility of compound", "format": "physicochemical", "conditions": "buffer"}, "HepG2": {"test_system": "HepG2", "assay": "Cytotoxicity against human HepG2 cells up to 100 uM after 48 hrs by WST-1 assay", "format": "cell-based", "conditions": "hepg2, 48 h"}, "[2]": {"target": "Vitamin D3 receptor (Homo sapiens) (UniProt P11473)", "sequence (P11473 whole entry, the tested form may be a part, canonical isoform)": "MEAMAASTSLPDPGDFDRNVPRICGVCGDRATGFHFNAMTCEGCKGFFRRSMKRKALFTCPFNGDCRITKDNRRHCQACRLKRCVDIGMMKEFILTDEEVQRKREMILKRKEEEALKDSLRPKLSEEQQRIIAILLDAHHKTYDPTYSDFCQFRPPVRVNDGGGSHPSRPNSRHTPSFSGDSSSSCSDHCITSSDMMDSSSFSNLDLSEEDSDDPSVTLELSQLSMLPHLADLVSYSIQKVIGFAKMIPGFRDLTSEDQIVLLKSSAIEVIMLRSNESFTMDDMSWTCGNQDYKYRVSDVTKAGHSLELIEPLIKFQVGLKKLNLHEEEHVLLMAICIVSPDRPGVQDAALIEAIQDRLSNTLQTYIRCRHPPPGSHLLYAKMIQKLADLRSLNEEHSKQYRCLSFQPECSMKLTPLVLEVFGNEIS", "assay": "Transactivation of GAL4-tagged human VDR isoform 1 ligand binding domain (119 to 427 residues) expressed in HEK293T cells at 1 uM after 12 to 14 hrs by dual-glo luciferase reporter gene assay", "format": "cell-based", "conditions": "HEK-293T", "outline": "(§1)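 Run as a selectivity screen against each listed receptor (14 nuclear receptors plus TGR5), in both agonist and antagonist modes. Test concentration was 1 µM, with n = 3.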"}, "[3]": {"target": "Retinoic acid receptor gamma (Homo sapiens) (UniProt P13631)", "sequence (P13631 whole entry, the tested form may be a part, canonical isoform)": "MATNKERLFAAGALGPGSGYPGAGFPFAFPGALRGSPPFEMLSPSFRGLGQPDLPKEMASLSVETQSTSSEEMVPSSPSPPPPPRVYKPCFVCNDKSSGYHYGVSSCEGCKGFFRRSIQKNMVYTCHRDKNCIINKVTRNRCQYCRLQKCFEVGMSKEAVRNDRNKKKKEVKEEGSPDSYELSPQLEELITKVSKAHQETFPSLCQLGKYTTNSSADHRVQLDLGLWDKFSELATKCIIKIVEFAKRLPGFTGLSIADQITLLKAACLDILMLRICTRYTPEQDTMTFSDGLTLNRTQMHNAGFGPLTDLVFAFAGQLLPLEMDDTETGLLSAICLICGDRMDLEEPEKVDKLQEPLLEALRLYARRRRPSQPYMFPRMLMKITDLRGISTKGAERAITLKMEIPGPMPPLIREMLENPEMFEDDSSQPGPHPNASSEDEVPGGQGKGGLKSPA", "assay": "Transactivation of GAL4-tagged human RARgamma isoform 1 ligand binding domain (179 to 454 residues) expressed in HEK293T cells at 1 uM after 12 to 14 hrs by dual-glo luciferase reporter gene assay", "format": "cell-based", "conditions": "HEK-293T", "outline": "as §1"}, "[4]": {"target": "Retinoic acid receptor beta (Homo sapiens) (UniProt P10826)", "sequence (P10826 whole entry, the tested form may be a part)": "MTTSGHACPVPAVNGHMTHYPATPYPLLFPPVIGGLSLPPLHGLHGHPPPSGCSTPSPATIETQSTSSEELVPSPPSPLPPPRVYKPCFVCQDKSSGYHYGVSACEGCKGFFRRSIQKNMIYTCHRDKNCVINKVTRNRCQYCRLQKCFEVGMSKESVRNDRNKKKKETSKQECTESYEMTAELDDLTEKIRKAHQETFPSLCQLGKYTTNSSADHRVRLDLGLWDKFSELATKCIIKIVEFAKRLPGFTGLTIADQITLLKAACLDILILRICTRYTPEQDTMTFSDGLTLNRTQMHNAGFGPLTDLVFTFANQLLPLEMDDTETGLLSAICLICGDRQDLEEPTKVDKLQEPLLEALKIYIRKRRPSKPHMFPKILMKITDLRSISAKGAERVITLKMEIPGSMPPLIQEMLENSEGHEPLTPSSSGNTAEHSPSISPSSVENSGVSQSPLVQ", "assay": "Transactivation of GAL4-tagged human RARbeta1 ligand binding domain (177 to 455 residues) expressed in HEK293T cells at 1 uM after 12 to 14 hrs by dual-glo luciferase reporter gene assay", "format": "cell-based", "conditions": "HEK-293T", "outline": "as §1"}, "[5]": {"target": "Retinoic acid receptor alpha (Homo sapiens) (UniProt P10276)", "sequence (P10276 whole entry, the tested form may be a part)": "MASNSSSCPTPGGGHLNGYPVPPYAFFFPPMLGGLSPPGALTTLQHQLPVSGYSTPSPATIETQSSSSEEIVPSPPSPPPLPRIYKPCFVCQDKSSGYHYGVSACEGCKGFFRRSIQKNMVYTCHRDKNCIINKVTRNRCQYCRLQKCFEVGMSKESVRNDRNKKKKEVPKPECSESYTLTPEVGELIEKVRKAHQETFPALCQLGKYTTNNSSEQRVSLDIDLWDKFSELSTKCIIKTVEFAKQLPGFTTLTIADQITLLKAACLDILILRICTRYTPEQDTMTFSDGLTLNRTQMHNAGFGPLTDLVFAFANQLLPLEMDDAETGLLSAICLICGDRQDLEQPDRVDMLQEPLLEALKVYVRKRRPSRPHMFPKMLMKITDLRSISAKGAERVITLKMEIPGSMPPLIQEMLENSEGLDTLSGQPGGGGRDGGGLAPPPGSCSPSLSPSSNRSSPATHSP", "assay": "Transactivation of GAL4-tagged human RARalpha1 ligand binding domain (177 to 462 residues) expressed in HEK293T cells at 1 uM after 12 to 14 hrs by dual-glo luciferase reporter gene assay", "format": "cell-based", "conditions": "HEK-293T", "outline": "as §1"}, "[6]": {"target": "Retinoic acid receptor RXR-beta (Homo sapiens) (UniProt P28702)", "sequence (P28702 whole entry, the tested form may be a part, canonical isoform)": "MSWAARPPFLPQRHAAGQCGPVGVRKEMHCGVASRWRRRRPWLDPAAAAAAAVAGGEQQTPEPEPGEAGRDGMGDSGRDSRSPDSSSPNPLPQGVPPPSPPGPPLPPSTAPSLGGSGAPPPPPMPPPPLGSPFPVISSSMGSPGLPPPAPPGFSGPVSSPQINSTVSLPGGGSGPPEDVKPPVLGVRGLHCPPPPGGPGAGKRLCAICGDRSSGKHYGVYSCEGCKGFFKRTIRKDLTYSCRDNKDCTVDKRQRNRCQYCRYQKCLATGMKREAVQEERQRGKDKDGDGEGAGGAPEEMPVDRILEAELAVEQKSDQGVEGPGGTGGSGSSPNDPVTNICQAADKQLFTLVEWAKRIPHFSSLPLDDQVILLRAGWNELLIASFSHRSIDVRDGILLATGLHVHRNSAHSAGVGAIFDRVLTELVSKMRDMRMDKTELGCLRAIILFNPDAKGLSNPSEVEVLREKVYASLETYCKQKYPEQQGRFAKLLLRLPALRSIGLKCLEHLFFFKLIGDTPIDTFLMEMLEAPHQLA", "assay": "Transactivation of GAL4-tagged human RXRbeta isoform 1 ligand binding domain (294 to 533 residues) expressed in HEK293T cells at 1 uM after 12 to 14 hrs by dual-glo luciferase reporter gene assay", "format": "cell-based", "conditions": "HEK-293T", "outline": "as §1"}, "[7]": {"target": "Oxysterols receptor LXR-beta (Homo sapiens) (UniProt P55055)", "sequence (P55055 whole entry, the tested form may be a part)": "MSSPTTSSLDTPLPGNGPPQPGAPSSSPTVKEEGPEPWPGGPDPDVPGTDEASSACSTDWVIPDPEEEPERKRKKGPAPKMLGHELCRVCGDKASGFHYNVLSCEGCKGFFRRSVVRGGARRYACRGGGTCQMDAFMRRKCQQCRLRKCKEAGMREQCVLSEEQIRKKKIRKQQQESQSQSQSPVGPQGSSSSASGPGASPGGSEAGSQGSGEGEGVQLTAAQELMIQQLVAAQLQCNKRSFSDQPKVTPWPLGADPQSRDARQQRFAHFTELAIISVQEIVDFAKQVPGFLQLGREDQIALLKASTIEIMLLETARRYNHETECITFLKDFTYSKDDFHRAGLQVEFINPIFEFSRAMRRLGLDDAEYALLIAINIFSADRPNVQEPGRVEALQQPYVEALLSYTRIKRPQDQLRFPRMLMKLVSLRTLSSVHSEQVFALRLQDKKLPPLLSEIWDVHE", "assay": "Transactivation of GAL4-tagged human LXRbeta ligand binding domain expressed in HEK293T cells at 1 uM after 12 to 14 hrs by dual-glo luciferase reporter gene assay", "format": "cell-based", "conditions": "HEK-293T", "outline": "as §1"}, "[8]": {"target": "Peroxisome proliferator-activated receptor delta (Homo sapiens) (UniProt Q03181)", "sequence (Q03181 whole entry, the tested form may be a part)": "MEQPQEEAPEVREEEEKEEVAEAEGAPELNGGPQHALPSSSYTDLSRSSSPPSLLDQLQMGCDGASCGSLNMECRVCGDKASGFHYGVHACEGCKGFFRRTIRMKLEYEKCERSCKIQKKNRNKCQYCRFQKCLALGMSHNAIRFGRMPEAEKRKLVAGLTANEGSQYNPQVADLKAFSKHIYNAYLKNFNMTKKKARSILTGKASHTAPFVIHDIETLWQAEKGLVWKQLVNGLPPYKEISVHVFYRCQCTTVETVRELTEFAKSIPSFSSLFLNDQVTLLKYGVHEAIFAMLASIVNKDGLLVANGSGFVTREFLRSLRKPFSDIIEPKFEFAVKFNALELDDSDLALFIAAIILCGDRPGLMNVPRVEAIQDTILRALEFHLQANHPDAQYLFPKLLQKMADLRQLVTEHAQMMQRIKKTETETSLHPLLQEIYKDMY", "assay": "Transactivation of GAL4-tagged human PPARdelta ligand binding domain expressed in HEK293T cells at 1 uM after 12 to 14 hrs by dual-glo luciferase reporter gene assay", "format": "cell-based", "conditions": "HEK-293T", "outline": "as §1"}, "[9]": {"target": "Peroxisome proliferator-activated receptor gamma (Homo sapiens) (UniProt P37231)", "sequence (P37231 whole entry, the tested form may be a part)": "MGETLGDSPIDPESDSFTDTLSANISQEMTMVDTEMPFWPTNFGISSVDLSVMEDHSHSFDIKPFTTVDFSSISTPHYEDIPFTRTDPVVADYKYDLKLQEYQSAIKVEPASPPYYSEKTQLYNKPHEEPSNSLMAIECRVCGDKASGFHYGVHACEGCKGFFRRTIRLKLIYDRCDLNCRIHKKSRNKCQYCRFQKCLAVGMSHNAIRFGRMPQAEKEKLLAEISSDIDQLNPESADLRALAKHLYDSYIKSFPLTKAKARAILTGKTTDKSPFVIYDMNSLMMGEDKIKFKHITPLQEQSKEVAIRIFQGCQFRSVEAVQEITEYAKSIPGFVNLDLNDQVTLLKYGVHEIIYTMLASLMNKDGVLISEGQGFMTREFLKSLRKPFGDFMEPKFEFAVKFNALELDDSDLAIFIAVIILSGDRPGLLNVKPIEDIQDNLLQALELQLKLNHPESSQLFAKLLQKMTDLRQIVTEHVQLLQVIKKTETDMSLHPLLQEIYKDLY", "assay": "Transactivation of GAL4-tagged human PPARgamma ligand binding domain expressed in HEK293T cells at 1 uM after 12 to 14 hrs by dual-glo luciferase reporter gene assay", "format": "cell-based", "conditions": "HEK-293T", "outline": "as §1"}, "[10]": {"target": "Peroxisome proliferator-activated receptor alpha (Homo sapiens) (UniProt Q07869)", "sequence (Q07869 whole entry, the tested form may be a part)": "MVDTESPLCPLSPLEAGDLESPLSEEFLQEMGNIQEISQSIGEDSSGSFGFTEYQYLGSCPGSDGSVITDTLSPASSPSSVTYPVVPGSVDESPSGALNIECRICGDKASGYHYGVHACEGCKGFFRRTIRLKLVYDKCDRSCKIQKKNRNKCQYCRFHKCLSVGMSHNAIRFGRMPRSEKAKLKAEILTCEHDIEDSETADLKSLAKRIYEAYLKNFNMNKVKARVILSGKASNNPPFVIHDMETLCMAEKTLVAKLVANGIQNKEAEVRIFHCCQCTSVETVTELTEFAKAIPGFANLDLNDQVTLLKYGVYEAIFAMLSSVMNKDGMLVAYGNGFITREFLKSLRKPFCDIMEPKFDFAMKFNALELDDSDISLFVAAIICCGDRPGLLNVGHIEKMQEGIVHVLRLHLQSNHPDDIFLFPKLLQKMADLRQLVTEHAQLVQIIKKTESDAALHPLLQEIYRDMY", "assay": "Transactivation of GAL4-tagged human PPARalpha ligand binding domain expressed in HEK293T cells at 1 uM after 12 to 14 hrs by dual-glo luciferase reporter gene assay", "format": "cell-based", "conditions": "HEK-293T", "outline": "as §1"}, "[11]": {"target": "Nuclear receptor subfamily 1 group I member 3 (Homo sapiens, UniProt Q14994)", "sequence (Q14994 whole entry, the tested form may be a part, canonical isoform)": "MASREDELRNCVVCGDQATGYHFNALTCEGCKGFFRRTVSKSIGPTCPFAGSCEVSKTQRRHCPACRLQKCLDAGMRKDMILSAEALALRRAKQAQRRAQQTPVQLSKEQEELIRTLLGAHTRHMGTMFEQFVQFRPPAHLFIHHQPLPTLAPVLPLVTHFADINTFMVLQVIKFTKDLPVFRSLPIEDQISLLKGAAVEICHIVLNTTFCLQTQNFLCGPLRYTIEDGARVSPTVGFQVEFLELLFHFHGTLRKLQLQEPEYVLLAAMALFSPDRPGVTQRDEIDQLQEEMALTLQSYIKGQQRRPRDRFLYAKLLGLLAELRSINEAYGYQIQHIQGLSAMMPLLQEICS", "assay": "Antagonist activity at GAL4-tagged human CAR isoform 6 ligand binding domain (48 to 324 residues) expressed in HEK293T cells at 1 uM after 12 to 14 hrs by dual-glo luciferase reporter gene assay", "format": "cell-based", "conditions": "hek-293t", "outline": "as §1"}, "[12]": {"target": "Vitamin D3 receptor (Homo sapiens) (UniProt P11473)", "assay": "Antagonist activity at GAL4-tagged human VDR isoform 1 ligand binding domain (119 to 427 residues) expressed in HEK293T cells at 1 uM after 12 to 14 hrs by dual-glo luciferase reporter gene assay", "format": "cell-based", "conditions": "HEK-293T", "outline": "as §1"}, "[13]": {"target": "Retinoic acid receptor alpha (Homo sapiens) (UniProt P10276)", "assay": "Antagonist activity at GAL4-tagged human RARalpha1 ligand binding domain (177 to 462 residues) expressed in HEK293T cells at 1 uM after 12 to 14 hrs by dual-glo luciferase reporter gene assay", "format": "cell-based", "conditions": "HEK-293T", "outline": "as §1"}, "HeLa [14]": {"test_system": "HeLa", "assay": "Selectivity ratio for human FXR expressed in human HeLa cells co-expressing BSEP over GAL4-tagged human VDR isoform 1 ligand binding domain (119 to 427 residues) expressed in HEK293T cells", "format": "cell-based"}, "HeLa [15]": {"test_system": "HeLa", "assay": "Selectivity ratio for human FXR expressed in human HeLa cells co-expressing BSEP over GAL4-tagged human RXRgamma ligand binding domain (229 to 463 residues) expressed in HEK293T cells", "format": "cell-based"}, "HeLa [16]": {"test_system": "HeLa", "assay": "Selectivity ratio for human FXR expressed in human HeLa cells co-expressing BSEP over GAL4-tagged human RXRbeta isoform 1 ligand binding domain (294 to 533 residues) expressed in HEK293T cells", "format": "cell-based"}, "HeLa [17]": {"test_system": "HeLa", "assay": "Selectivity ratio for human FXR expressed in human HeLa cells co-expressing BSEP over GAL4-tagged human LXRbeta ligand binding domain expressed in HEK293T cells", "format": "cell-based"}, "HeLa [18]": {"test_system": "HeLa", "assay": "Selectivity ratio for human FXR expressed in human HeLa cells co-expressing BSEP over GAL4-tagged human PPARdelta ligand binding domain expressed in HEK293T cells", "format": "cell-based"}, "HeLa [19]": {"test_system": "HeLa", "assay": "Selectivity ratio for human FXR expressed in human HeLa cells co-expressing BSEP over GAL4-tagged human PPARgamma ligand binding domain expressed in HEK293T cells", "format": "cell-based"}, "HeLa [20]": {"test_system": "HeLa", "assay": "Selectivity ratio for human FXR expressed in human HeLa cells co-expressing BSEP over GAL4-tagged human PPARalpha ligand binding domain expressed in HEK293T cells", "format": "cell-based"}, "[21]": {"target": "T2, Bile acid receptor (Homo sapiens) (UniProt Q96RI1)", "T2 sequence (whole entry)": "T1 sequence (Q96RI1 whole entry)", "assay": "Modulation of FXR in human HepG2 cells assessed as induction of OSTalpha mRNA expression at 10 nM by qRT-PCR analysis", "format": "cell-based", "outline": "(§2)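 HepG2 hepatocarcinoma cells were incubated with the compound at 10 nM. FXR target-gene mRNA was quantified by qRT-PCR (n = 3), with significance at p < 0.05, 0.01 and 0.001.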"}, "[22]": {"target": "T2, Bile acid receptor (Homo sapiens)", "assay": "Modulation of FXR in human HepG2 cells assessed as suppression of CYP7A1 mRNA expression at 10 nM by qRT-PCR analysis", "format": "cell-based", "outline": "as §2"}},
  "note": "Calls of active or inactive are those of the source. The rule behind the calls is not given here.",
  "data": [
    {"smiles": "COc1ccc(CNc2c(-c3cc(Cl)ccn3)nc3ccc(Cl)cn23)cc1", "values": [
      {"measurement": "EC50", "setting": "Bile acid receptor", "result": 0.3, "unit": "nM"},
      {"measurement": "solubility", "setting": "[1]", "result": 0.0637, "unit": "µg/mL"},
      {"measurement": "Activity", "setting": "HepG2", "result": "Non-Toxic"},
      {"measurement": "Activity", "setting": "[2]", "result": "inactive"},
      {"measurement": "Activity", "setting": "[3]", "result": "inactive"},
      {"measurement": "Activity", "setting": "[4]", "result": "inactive"},
      {"measurement": "Activity", "setting": "[5]", "result": "inactive"},
      {"measurement": "Activity", "setting": "[6]", "result": "inactive"},
      {"measurement": "Activity", "setting": "[7]", "result": "inactive"},
      {"measurement": "Activity", "setting": "[8]", "result": "inactive"},
      {"measurement": "Activity", "setting": "[9]", "result": "inactive"},
      {"measurement": "Activity", "setting": "[10]", "result": "inactive"},
      {"measurement": "inhibition (INH)", "setting": "[11]", "result": "Not Active"},
      {"measurement": "inhibition", "setting": "[12]", "result": "inactive"},
      {"measurement": "inhibition", "setting": "[13]", "result": "inactive"},
      {"measurement": "Selectivity ratio", "setting": "HeLa [14]", "result": 3000},
      {"measurement": "Selectivity ratio", "setting": "HeLa [15]", "result": 3000},
      {"measurement": "Selectivity ratio", "setting": "HeLa [16]", "result": 3000},
      {"measurement": "Selectivity ratio", "setting": "HeLa [17]", "result": 3000},
      {"measurement": "Selectivity ratio", "setting": "HeLa [18]", "result": 3000},
      {"measurement": "Selectivity ratio", "setting": "HeLa [19]", "result": 3000},
      {"measurement": "Selectivity ratio", "setting": "HeLa [20]", "result": 3000},
      {"measurement": "Activity", "setting": "[21]", "result": "Active"},
      {"measurement": "Activity", "setting": "[22]", "result": "Active"}
    ]}
  ]
}
